Active and inactive are the calls of the source. The rule behind the calls is not given here.
What was measured:
J774.A1 [1] = test: Antiinflammatory activity in mouse J774.A1 cells assessed as decrease in LPS-induced TNF-alpha secretion at 20 uM preincubated for 30 mins followed by LPS stimulation and measured after 24 hrs by ELISA; assay type: functional; details: time 24.5 hrs
Summary of the method: (§1)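 J774A.1 macrophages pretreated 30 min with 20 μM compound, DMSO as negative control. Cells then stimulated with LPS at 0.5 μg/mL for 24 h. IL-6 and TNF-α in the culture medium measured by ELISA.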

J774.A1 [2] = test: Antiinflammatory activity in mouse J774.A1 cells assessed as decrease in LPS-induced IL-6 secretion at 20 uM preincubated for 30 mins followed by LPS stimulation and measured after 24 hrs by ELISA; assay type: functional; design: scale not given: the % may be the effect or the level left; details: time 24.5 hrs; summary of the method: as §1
J774.A1 [3] = test: Antiinflammatory activity in mouse J774.A1 cells assessed as decrease in LPS-induced TNF-alpha secretion preincubated for 30 mins followed by LPS stimulation and measured after 24 hrs by ELISA; assay type: functional, cell-based; details: for Activity: time 24.5 hrs
Summary of the method: (§2)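 J774A.1 cells pretreated 30 min across a concentration range, then challenged with LPS at 0.5 μg/mL for 24 h. Secreted IL-6 or TNF-α measured in the medium by ELISA, and IC50 taken from dose–response. Mean ± SEM of 3 independent experiments.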

J774.A1 [4] = test: Antiinflammatory activity in mouse J774.A1 cells assessed as decrease in LPS-induced IL-6 secretion preincubated for 30 mins followed by LPS stimulation and measured after 24 hrs by ELISA; assay type: functional, cell-based; details: for Activity: time 24.5 hrs; summary of the method: as §2
Mus musculus [5] = test: Antiinflammatory activity in C57BL/6J mouse model of LPS-induced acute lung injury assessed as reduction in […] infiltration at 20 mg/kg, po administered 30 mins prior to LPS treatment and measured after 6 hrs by F4/80 antibody staining based assay; assay type: functional, organism-based; details: time 6.5 hrs
Summary of the method: (§3)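 Oral pretreatment 30 min before intratracheal LPS at 5 mg/kg, with a saline sham group. Lungs taken at 6 h. Sections immunostained for F4/80 (macrophage marker) or for p-p65, counterstained with hematoxylin. Percentage of positive cells assessed.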

Mus musculus [6] = test: Antiinflammatory activity in C57BL/6J mouse model of LPS-induced acute lung injury assessed as reduction in neutrophil count in BALF at 20 mg/kg, po administered 30 mins prior to LPS treatment and measured after 6 hrs by Wright and Giemsa staining based analysis; assay type: functional, organism-based; details: time 6.5 hrs
Summary of the method: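 Oral dosing 30 min before intratracheal LPS at 5 mg/kg, with a saline sham group. BALF collected at 6 h and neutrophils counted by Wright-Giemsa staining, given relative to control. Mean ± SEM, n = 8.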

Mus musculus [7] = test: Antiinflammatory activity in C57BL/6J mouse model of LPS-induced acute lung injury assessed as reduction in p-p65 level at 20 mg/kg, po administered 30 mins prior to LPS treatment and measured after 6 hrs by immunohistochemical analysis; assay type: functional, organism-based; details: time 6.5 hrs; summary of the method: as §3
Mus musculus [8] = test: Antiinflammatory activity in C57BL/6J mouse model of LPS-induced acute lung injury assessed as reduction in TNF-alpha production in BALF at 20 mg/kg, po administered 30 mins prior to LPS treatment and measured after 6 hrs; assay type: functional, organism-based; details: time 6.5 hrs
Summary of the method: (§4)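 Mice dosed orally 30 min before intratracheal LPS at 5 mg/kg; sham mice received a similar volume of saline. Animals sacrificed 6 h after LPS, and blood and BALF collected. TNF-α and IL-6 measured in serum and in BALF. Mean ± SEM, n = 8, compared with the LPS-only group.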

Mus musculus [9] = test: Antiinflammatory activity in C57BL/6J mouse model of LPS-induced acute lung injury assessed as reduction in IL-6 production in BALF at 20 mg/kg, po administered 30 mins prior to LPS treatment and measured after 6 hrs; assay type: functional, organism-based; details: time 6.5 hrs; summary of the method: as §4
Mus musculus [10] = test: Antiinflammatory activity in C57BL/6J mouse model of LPS-induced acute lung injury assessed as reduction in tissue destruction at 20 mg/kg, po administered 30 mins prior to LPS treatment and measured after 6 hrs by H and E staining based assay; assay type: functional, organism-based; details: time 6.5 hrs
Summary of the method: (§5)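 Oral pretreatment 30 min before intratracheal LPS at 5 mg/kg, with a saline sham group. Lungs harvested 6 h later. H&E-stained sections scored for alveolar septal thickness, pulmonary congestion, inflammatory infiltration and tissue destruction.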

Mus musculus [11] = test: Antiinflammatory activity in C57BL/6J mouse model of LPS-induced acute lung injury assessed as reduction in inflammatory infiltration at 20 mg/kg, po administered 30 mins prior to LPS treatment and measured after 6 hrs by H and E staining based assay; assay type: functional, organism-based; details: time 6.5 hrs; summary of the method: as §5
Mus musculus [12] = test: Antiinflammatory activity in C57BL/6J mouse model of LPS-induced acute lung injury assessed as reduction in IL-6 production in serum at 20 mg/kg, po administered 30 mins prior to LPS treatment and measured after 6 hrs; assay type: functional, organism-based; details: time 6.5 hrs; summary of the method: as §4
Mus musculus [13] = test: Antiinflammatory activity in C57BL/6J mouse model of LPS-induced acute lung injury assessed as reduction in pulmonary congestion at 20 mg/kg, po administered 30 mins prior to LPS treatment and measured after 6 hrs by H and E staining based assay; assay type: functional, organism-based; details: time 6.5 hrs; summary of the method: as §5
Mus musculus [14] = test: Antiinflammatory activity in C57BL/6J mouse model of LPS-induced acute lung injury assessed as reduction in TNF-alpha production in serum at 20 mg/kg, po administered 30 mins prior to LPS treatment and measured after 6 hrs; assay type: functional, organism-based; details: time 6.5 hrs; summary of the method: as §4
Mus musculus [15] = test: Antiinflammatory activity in C57BL/6J mouse model of LPS-induced acute lung injury assessed as reduction in alveolar septa thickness at 20 mg/kg, po administered 30 mins prior to LPS treatment and measured after 6 hrs by H and E staining based assay; assay type: functional, organism-based; details: time 6.5 hrs; summary of the method: as §5

| SMILES | Activity (J774.A1 [1]) | Activity (J774.A1 [2]) | also measured |
| --- | --- | --- | --- |
| COc1cccc(CS(=O)(=O)c2ccc(N(C)C)c([N+](=O)[O-])c2)c1 | inactive | 8.62% | – |
| COCCN1CCN(c2ccc(S(=O)(=O)Cc3cccc(OC)c3)cc2[N+](=O)[O-])CC1 | inactive | inactive | – |
| CN(C)c1ccc(S(=O)(=O)Cc2ccccc2)cc1[N+](=O)[O-] | inactive | inactive | – |
| CN(C)c1ccc(S(=O)(=O)Cc2ccc(F)cc2)cc1[N+](=O)[O-] | inactive | inactive | – |
| Cc1ccc(CS(=O)(=O)c2ccc(N3CCN(CCO)CC3)c([N+](=O)[O-])c2)cc1 | inactive | inactive | – |
| O=[N+]([O-])c1cccc(CN2CCN(c3ccc(S(=O)(=O)Cc4ccc(F)cc4)cc3[N+](=O)[O-])CC2)c1 | 27.46% | 59.52% | – |
| Cc1ccc(CS(=O)(=O)c2ccc(N3CCN(c4ccc([N+](=O)[O-])cc4)CC3)c([N+](=O)[O-])c2)cc1 | inactive | inactive | – |
| CN1CCN(c2ccc(S(=O)(=O)Cc3ccccc3)cc2[N+](=O)[O-])CC1 | 16.86% | 53.04% | – |
| O=[N+]([O-])c1cccc(CN2CCN(c3ccc(S(=O)(=O)Cc4ccccc4)cc3[N+](=O)[O-])CC2)c1 | inactive | 57.27% | – |
| CCN1CCN(c2ccc(S(=O)(=O)Cc3ccc(F)cc3)cc2[N+](=O)[O-])CC1 | inactive | 31.39% | – |
| COCCN1CCN(c2ccc(S(=O)(=O)Cc3ccc(C)cc3)cc2[N+](=O)[O-])CC1 | inactive | 2.98% | – |
| CC(=O)N1CCN(c2ccc(S(=O)(=O)Cc3ccccc3)cc2[N+](=O)[O-])CC1 | 19.12% | 40.41% | – |
| COc1cccc(CS(=O)(=O)c2ccc(N3CCN(c4ccc([N+](=O)[O-])cc4)CC3)c([N+](=O)[O-])c2)c1 | inactive | 66.21% | – |
| COc1cccc(CS(=O)(=O)c2ccc(N3CCNCC3)c([N+](=O)[O-])c2)c1 | inactive | 18.18% | – |
| O=[N+]([O-])c1cccc(CN2CCN(c3ccc(S(=O)(=O)Cc4cccc(F)c4)cc3[N+](=O)[O-])CC2)c1 | 22.51% | 59.44% | – |
| O=[N+]([O-])c1ccc(N2CCN(c3ccc(S(=O)(=O)Cc4ccccc4)cc3[N+](=O)[O-])CC2)cc1 | inactive | 51.52% | – |
| COCCN1CCN(c2ccc(S(=O)(=O)Cc3ccccc3)cc2[N+](=O)[O-])CC1 | inactive | inactive | – |
| CCN1CCN(c2ccc(S(=O)(=O)Cc3ccccc3)cc2[N+](=O)[O-])CC1 | inactive | 21.24% | – |
| O=[N+]([O-])c1ccc(N2CCN(c3ccc(S(=O)(=O)Cc4cccc(F)c4)cc3[N+](=O)[O-])CC2)cc1 | 12.18% | 68.87% | IC50 (J774.A1 [3]): 23.4 µM; Activity (J774.A1 [3]): Active; IC50 (J774.A1 [4]): 6.01 µM; Activity (J774.A1 [4]): Dose-Dependent Effect |

| SMILES | Activity (J774.A1 [1]) | Activity (J774.A1 [2]) | also measured |
| --- | --- | --- | --- |
| COCCN1CCN(c2ccc(S(=O)(=O)Cc3cccc(F)c3)cc2[N+](=O)[O-])CC1 | inactive | 0.29% | – |
| O=[N+]([O-])c1cc(S(=O)(=O)Cc2ccc(F)cc2)ccc1N1CCN(CCO)CC1 | 29.96% | 54.2% | – |
| COCCN1CCN(c2ccc(S(=O)(=O)Cc3ccc(F)cc3)cc2[N+](=O)[O-])CC1 | inactive | 12.89% | – |
| COc1cccc(CS(=O)(=O)c2ccc(N3CCN(C(C)=O)CC3)c([N+](=O)[O-])c2)c1 | inactive | 5.7% | – |
| CCN1CCN(c2ccc(S(=O)(=O)Cc3ccc(C)cc3)cc2[N+](=O)[O-])CC1 | inactive | 52.95% | – |
| COc1cccc(CS(=O)(=O)c2ccc(N3CCN(CCO)CC3)c([N+](=O)[O-])c2)c1 | inactive | 15.23% | – |
| C[C@@H]1C[C@H]2[C@@H]3CCC4=CC(=O)C=C[C@]4(C)[C@@]3(F)[C@@H](O)C[C@]2(C)[C@@]1(O)C(=O)CO | – | – | Activity (Mus musculus [5]): Active; Activity (Mus musculus [6]): Active; Activity (Mus musculus [7]): Active |
| CC(=O)N1CCN(c2ccc(S(=O)(=O)Cc3ccc(F)cc3)cc2[N+](=O)[O-])CC1 | 10.99% | 33.81% | – |
| CCN1CCN(c2ccc(S(=O)(=O)Cc3cccc(OC)c3)cc2[N+](=O)[O-])CC1 | 33.13% | 63.29% | Activity (Mus musculus [8]): Active; IC50 (J774.A1 [3]): 19.6 µM; Activity (J774.A1 [3]): Active; Activity (Mus musculus [9]): Active; Activity (Mus musculus [5]): Active; IC50 (J774.A1 [4]): 5.66 µM; Activity (J774.A1 [4]): Dose-Dependent Effect; Activity (Mus musculus [10]): Active; Activity (Mus musculus [11]): Active; Activity (Mus musculus [6]): Active; Activity (Mus musculus [12]): Active; Activity (Mus musculus [13]): Active; Activity (Mus musculus [14]): Active; Activity (Mus musculus [15]): Active; Activity (Mus musculus [7]): Active |
| CC(=O)N1CCN(c2ccc(S(=O)(=O)Cc3cccc(F)c3)cc2[N+](=O)[O-])CC1 | 36.28% | 62.38% | IC50 (J774.A1 [3]): 28.9 µM; Activity (J774.A1 [3]): Active; IC50 (J774.A1 [4]): 14.7 µM; Activity (J774.A1 [4]): Dose-Dependent Effect |
| O=[N+]([O-])c1ccc(N2CCN(c3ccc(S(=O)(=O)Cc4ccc(F)cc4)cc3[N+](=O)[O-])CC2)cc1 | 18.6% | 62.47% | – |
| O=[N+]([O-])c1cc(S(=O)(=O)Cc2ccccc2)ccc1N1CCN(CCO)CC1 | 29.04% | 56.59% | – |
| O=[N+]([O-])c1cc(S(=O)(=O)Cc2cccc(F)c2)ccc1N1CCN(CCO)CC1 | inactive | 4.55% | – |
| COc1cccc(CS(=O)(=O)c2ccc(N3CCN(Cc4cccc([N+](=O)[O-])c4)CC3)c([N+](=O)[O-])c2)c1 | inactive | 41.95% | – |
| CN(C)CCS(=O)(=O)Cc1ccc(Br)cc1 | inactive | 79.61% | – |
| O=[N+]([O-])c1ccc(CN2CCN(c3ccc(S(=O)(=O)Cc4ccc(F)cc4)cc3[N+](=O)[O-])CC2)cc1 | 26.45% | 71.54% | Activity (J774.A1 [3]): inactive; Activity (J774.A1 [4]): inactive |
| CCN1CCN(c2ccc(S(=O)(=O)Cc3cccc(F)c3)cc2[N+](=O)[O-])CC1 | 24.43% | 58.89% | – |
| CC(=O)N1CCN(c2ccc(S(=O)(=O)Cc3ccc(C)cc3)cc2[N+](=O)[O-])CC1 | inactive | 16.83% | – |
| CN(C)c1ccc(S(=O)(=O)Cc2cccc(F)c2)cc1[N+](=O)[O-] | inactive | inactive | – |
